According to ChEMBL document CHEMBL4840303, “Design, synthesis, biological evaluation and pharmacophore model analysis of novel tetrahydropyrrolo[3,4-c]pyrazol derivatives as potential TRKs inhibitors” (Eur J Med Chem, 2021):
pIC50: −log10 of the molar value.

What was measured:
[1] = target: Focal adhesion kinase 1 (Homo sapiens) (UniProt Q05397); test: Inhibition of recombinant GST-tagged full length human FAK expressed in baculovirus expression system at 1 uM measured by select screen assay
In short: (§1)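 Single-concentration profiling at 1.0 µM in a 28-kinase SelectScreen panel; percent inhibition reported.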

[2] = target: AMP-activated protein kinase, AMPK (Homo sapiens) (UniProt P54646+O43741+P54619+Q9UGJ0+Q9Y478+Q13131+Q9UGI9); test: Inhibition of recombinant GST-tagged His-tagged full length human AMPK expressed in baculovirus expression system at 1 uM measured by select screen assay; in short: as §1
[3] = target: BDNF/NT-3 growth factors receptor (Homo sapiens, UniProt Q16620); test: Inhibition of N-terminal GST-tagged human TRKB (456 to 822 residues) expressed in baculovirus infected Sf21 cells using TK as substrate in presence of ATP measured after 40 mins by HTRF assay
Sequence of BDNF/NT-3 growth factors receptor (Q16620 whole entry, the tested form may be a part): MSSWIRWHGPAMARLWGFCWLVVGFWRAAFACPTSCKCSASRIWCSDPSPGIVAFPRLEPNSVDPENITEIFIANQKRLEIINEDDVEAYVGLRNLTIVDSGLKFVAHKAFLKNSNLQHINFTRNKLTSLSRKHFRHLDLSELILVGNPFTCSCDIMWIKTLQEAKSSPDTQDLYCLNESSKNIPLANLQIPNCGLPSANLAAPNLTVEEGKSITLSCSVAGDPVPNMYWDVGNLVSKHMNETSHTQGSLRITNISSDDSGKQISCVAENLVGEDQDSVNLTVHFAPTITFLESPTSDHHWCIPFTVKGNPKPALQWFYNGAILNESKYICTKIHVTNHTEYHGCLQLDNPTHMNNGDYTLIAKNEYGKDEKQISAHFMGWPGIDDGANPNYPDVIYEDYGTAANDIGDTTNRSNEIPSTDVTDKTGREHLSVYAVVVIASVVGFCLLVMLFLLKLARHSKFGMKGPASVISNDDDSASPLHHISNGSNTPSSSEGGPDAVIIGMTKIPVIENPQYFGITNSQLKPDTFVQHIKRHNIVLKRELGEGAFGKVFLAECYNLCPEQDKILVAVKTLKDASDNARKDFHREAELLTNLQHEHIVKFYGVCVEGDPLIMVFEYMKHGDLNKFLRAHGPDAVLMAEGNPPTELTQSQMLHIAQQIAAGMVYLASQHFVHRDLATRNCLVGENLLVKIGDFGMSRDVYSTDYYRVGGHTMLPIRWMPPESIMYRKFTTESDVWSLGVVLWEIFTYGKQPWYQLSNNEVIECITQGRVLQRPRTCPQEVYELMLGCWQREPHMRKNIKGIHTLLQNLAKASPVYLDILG

[4] = target: NT-3 growth factor receptor (Homo sapiens, UniProt Q16288); test: Inhibition of N-terminal GST-tagged human TRKC (456 to 825 residues) expressed in Sf21 using TK as substrate in presence of ATP measured after 40 mins by HTRF assay
KM12 [5] = test: Induction of apoptosis in human KM12 cells assessed as necrotic cells at 62.5 nM measured after 48 hrs by AnnexinV-FITC/PI staining based flowcytometry assay relative to control; assay type: functional
In short: (§2)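 10^5 cells in Annexin V binding buffer stained with FITC-Annexin V and PI for 10 min at room temperature in the dark, diluted with PBS and analysed by flow cytometry (FITC 494/518 nm, PI 535/617 nm).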

KM12 [6] = test: Induction of apoptosis in human KM12 cells assessed as viable cells at 125 nM measured after 48 hrs by AnnexinV-FITC/PI staining based flowcytometry assay relative to control; assay type: functional; conditions: read-out: Activity; in short: as §2
KM12 [7] = test: Induction of apoptosis in human KM12 cells assessed as viable cells at 1000 nM measured after 48 hrs by AnnexinV-FITC/PI staining based flowcytometry assay relative to control; assay type: functional; conditions: read-out: Activity; in short: as §2
KM12 [8] = test: Cell cycle arrest in human KM12 cells assessed as accumulation of cells at G1 phase at 62.5 nM measured after 48 hrs by AnnexinV-FITC/PI staining based flowcytometry method relative to control; assay type: functional
KM12 [9] = test: Cell cycle arrest in human KM12 cells assessed as accumulation of cells at less G1 phase at 62.5 nM measured after 48 hrs by AnnexinV-FITC/PI staining based flowcytometry method relative to control; assay type: functional
KM12 [10] = test: Cell cycle arrest in human KM12 cells assessed as accumulation of cells at G1 phase at 250 nM measured after 48 hrs by AnnexinV-FITC/PI staining based flowcytometry method relative to control; assay type: functional
KM12 [11] = test: Cell cycle arrest in human KM12 cells assessed as accumulation of cells at G1 phase at 500 nM measured after 48 hrs by AnnexinV-FITC/PI staining based flowcytometry method relative to control; assay type: functional
KM12 [12] = test: Cell cycle arrest in human KM12 cells assessed as accumulation of cells at G2 phase at 500 nM measured after 48 hrs by AnnexinV-FITC/PI staining based flowcytometry method relative to control; assay type: functional
[13] = target: ALK tyrosine kinase receptor (Homo sapiens) (UniProt Q9UM73); test: Inhibition of recombinant GST-tagged human ALK expressed in baculovirus expression system at 1 uM measured by select screen assay relative to control; in short: as §1
Sequence of ALK tyrosine kinase receptor (Homo sapiens) (Q9UM73 19-1620 limits assumed): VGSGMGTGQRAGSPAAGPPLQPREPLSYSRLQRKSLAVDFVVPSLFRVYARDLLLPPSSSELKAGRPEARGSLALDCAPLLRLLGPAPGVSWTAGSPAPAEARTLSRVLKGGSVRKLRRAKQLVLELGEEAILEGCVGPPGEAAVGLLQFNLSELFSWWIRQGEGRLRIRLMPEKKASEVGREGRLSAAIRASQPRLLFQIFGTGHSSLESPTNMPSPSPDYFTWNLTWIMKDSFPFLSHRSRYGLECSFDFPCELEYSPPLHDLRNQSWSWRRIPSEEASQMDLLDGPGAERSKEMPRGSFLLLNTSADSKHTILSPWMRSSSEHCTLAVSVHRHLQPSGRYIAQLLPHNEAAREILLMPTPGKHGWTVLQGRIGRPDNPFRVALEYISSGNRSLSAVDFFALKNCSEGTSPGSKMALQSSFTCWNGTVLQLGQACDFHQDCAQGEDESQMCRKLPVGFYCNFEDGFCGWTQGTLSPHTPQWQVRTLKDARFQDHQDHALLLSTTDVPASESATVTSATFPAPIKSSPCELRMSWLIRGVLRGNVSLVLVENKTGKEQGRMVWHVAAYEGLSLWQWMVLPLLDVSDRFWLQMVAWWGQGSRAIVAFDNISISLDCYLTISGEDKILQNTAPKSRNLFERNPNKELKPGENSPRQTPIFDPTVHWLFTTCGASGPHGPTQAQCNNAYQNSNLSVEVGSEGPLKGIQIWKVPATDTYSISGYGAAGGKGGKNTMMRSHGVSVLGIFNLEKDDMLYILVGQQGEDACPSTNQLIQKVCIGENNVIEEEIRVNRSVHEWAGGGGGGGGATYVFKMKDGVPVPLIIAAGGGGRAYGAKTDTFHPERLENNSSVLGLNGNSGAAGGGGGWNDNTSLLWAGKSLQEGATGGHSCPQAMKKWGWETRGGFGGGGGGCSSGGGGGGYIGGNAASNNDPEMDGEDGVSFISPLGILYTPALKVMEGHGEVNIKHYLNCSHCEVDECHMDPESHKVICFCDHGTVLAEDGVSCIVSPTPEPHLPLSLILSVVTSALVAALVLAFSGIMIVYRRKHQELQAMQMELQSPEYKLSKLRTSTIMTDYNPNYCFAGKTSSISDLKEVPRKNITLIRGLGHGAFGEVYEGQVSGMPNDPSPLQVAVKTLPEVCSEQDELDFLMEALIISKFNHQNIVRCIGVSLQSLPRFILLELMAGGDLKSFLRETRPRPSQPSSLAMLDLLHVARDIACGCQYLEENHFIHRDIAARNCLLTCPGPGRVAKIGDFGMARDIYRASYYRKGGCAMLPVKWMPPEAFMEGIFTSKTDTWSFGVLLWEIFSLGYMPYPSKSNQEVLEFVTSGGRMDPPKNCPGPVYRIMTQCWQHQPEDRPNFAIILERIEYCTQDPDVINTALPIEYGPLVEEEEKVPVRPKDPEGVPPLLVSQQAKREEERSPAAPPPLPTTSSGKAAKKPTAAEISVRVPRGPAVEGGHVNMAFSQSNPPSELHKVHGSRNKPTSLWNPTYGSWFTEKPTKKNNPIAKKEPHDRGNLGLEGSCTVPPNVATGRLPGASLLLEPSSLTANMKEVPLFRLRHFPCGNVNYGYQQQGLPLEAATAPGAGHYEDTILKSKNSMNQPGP

[14] = target: Maternal embryonic leucine zipper kinase (Homo sapiens) (UniProt Q14680); test: Inhibition of recombinant GST-tagged human MELK expressed in baculovirus expression system at 1 uM measured by select screen assay relative to control; in short: as §1
[15] = target: RAF proto-oncogene serine/threonine-protein kinase (Homo sapiens) (UniProt P04049); test: Inhibition of recombinant GST-tagged human RAF1 expressed in baculovirus expression system at 1 uM measured by select screen assay relative to control; in short: as §1
Sequence of RAF proto-oncogene serine/threonine-protein kinase (Homo sapiens) (P04049 whole entry): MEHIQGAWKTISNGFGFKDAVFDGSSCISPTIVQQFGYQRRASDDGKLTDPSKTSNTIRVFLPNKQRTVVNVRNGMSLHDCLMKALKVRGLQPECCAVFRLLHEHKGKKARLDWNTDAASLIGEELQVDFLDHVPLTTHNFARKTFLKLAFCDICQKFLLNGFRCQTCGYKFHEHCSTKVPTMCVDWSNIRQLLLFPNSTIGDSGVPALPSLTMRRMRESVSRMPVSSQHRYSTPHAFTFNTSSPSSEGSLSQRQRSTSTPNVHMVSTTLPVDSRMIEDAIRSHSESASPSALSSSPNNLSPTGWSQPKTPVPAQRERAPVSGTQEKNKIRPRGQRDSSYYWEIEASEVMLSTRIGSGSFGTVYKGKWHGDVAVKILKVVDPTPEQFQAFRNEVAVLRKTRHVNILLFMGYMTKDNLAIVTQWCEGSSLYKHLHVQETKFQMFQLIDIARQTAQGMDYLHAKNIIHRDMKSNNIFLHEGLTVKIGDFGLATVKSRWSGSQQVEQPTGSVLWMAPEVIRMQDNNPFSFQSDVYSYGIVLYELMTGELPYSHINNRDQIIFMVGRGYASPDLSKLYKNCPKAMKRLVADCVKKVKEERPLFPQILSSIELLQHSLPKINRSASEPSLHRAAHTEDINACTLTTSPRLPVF

[16] = target: Cyclin-dependent kinase 2 (Homo sapiens) (UniProt P24941); test: Inhibition of recombinant His-tagged human full length CDK2 expressed in baculovirus expression system at 1 uM measured by select screen assay relative to control; in short: as §1
[17] = target: Serine/threonine-protein kinase mTOR (Homo sapiens) (UniProt P42345); test: Inhibition of recombinant GST-tagged human mTOR (1360 to 2549 residues) expressed in baculovirus expression system at 1 uM measured by select screen assay relative to control; in short: as §1
[18] = Stability in human plasma assessed as compound remaining incubated for 30 mins by LC-MS/MS analysis; assay type: ADME, cell-free; conditions: read-out: Stability
In short: (§3)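 Pooled frozen human plasma thawed at 37 °C, centrifuged to remove clots, pH adjusted to 7.4 if required. Spiked to 2 µM final (from 100 µM dosing solution), in duplicate, incubated at 37 °C in a water bath. Sampled at 0, 10, 30, 60 and 120 min, quenched with acetonitrile stop solution containing internal standards, centrifuged, and supernatant analysed by LC-MS/MS for percent remaining.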

[19] = Stability in human plasma assessed as compound remaining incubated for 120 mins by LC-MS/MS analysis; assay type: ADME, cell-free; conditions: read-out: Stability; in short: as §3
[20] = Stability in human liver microsomes assessed as compound remaining in presence of NADPH at 100 uM measured after 60 mins by LC-MS/MS analysis; assay type: ADME, Microsome; conditions: read-out: Stability
In short: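 Human liver microsomes diluted to 0.59 mg/mL working solution in 100 mM potassium phosphate, prewarmed 10 min at 37 °C; compound added from a 100 µM working solution. NADPH (in 10 mM MgCl2) added to one plate, buffer instead in no-cofactor control. Incubated at 37 °C, quenched at 5, 15, 30, 45, 60 min, centrifuged, analysed by LC-MS/MS.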

CYP2C9 = CYP2C9 (Homo sapiens, UniProt P11712); test: Inhibition of CYP2C9 in human liver microsomes at 10 uM preincubated for 10 mins followed by addition of NADPH and measured after 15 mins by LC-MS/MS analysis; assay type: ADME; conditions: time 25 min
Sequence of CYP2C9 (P11712 whole entry): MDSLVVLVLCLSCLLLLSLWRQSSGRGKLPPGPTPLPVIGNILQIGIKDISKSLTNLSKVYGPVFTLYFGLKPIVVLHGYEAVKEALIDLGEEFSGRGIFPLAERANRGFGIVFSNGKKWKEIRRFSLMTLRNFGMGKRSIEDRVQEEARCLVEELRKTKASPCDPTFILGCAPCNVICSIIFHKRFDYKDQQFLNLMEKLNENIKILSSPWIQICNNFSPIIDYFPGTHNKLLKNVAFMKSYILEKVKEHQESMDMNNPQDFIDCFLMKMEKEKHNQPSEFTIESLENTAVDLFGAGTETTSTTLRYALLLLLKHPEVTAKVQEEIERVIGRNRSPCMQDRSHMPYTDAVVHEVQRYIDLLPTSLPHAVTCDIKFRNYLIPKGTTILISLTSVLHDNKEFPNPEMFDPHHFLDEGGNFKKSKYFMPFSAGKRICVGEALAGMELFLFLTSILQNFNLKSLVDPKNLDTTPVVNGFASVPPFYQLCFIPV
In short: (§4)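 Pooled human liver microsomes (0.253 mg/mL) with test compound at 10 µM and probe substrates: phenacetin (CYP1A2), diclofenac (CYP2C9), S-mephenytoin (CYP2C19), dextromethorphan (CYP2D6), midazolam (CYP3A4). 10 min preincubation at 37 °C, NADPH-regenerating system added, 15 min at 37 °C. Stopped with cold acetonitrile containing tolbutamide/labetalol internal standards, centrifuged, supernatant read by LC-MS/MS; % inhibition.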

CYP3A4 = CYP3A4 (Homo sapiens, UniProt P08684); test: Inhibition of CYP3A4 in human liver microsomes at 10 uM preincubated for 10 mins followed by addition of NADPH and measured after 15 mins by LC-MS/MS analysis; assay type: ADME; in short: as §4
[21] = Half life in Sprague dawley rat at 1 mg/kg, iv; assay type: ADME, organism-based; conditions: in vivo
In short: (§5)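 Blood was collected into heparin tubes at specified time points and centrifuged at once (4 °C, 4000 rpm, 20 min). Plasma levels were quantified by LC-MS/MS. Parameters came from noncompartmental analysis.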

[22] = Cmax in Sprague dawley rat at 3 mg/kg, po; assay type: ADME, organism-based; set-up: route oral, dose 3 mg/kg; conditions: in vivo; in short: as §5
[23] = AUC (0 to infinity) in Sprague dawley rat at 3 mg/kg, po; assay type: ADME, organism-based; set-up: time infinity, route oral, dose 3 mg/kg; conditions: in vivo; in short: as §5
[24] = Clearance in Sprague dawley rat at 1 mg/kg, iv; assay type: ADME, organism-based; conditions: in vivo; in short: as §5

Sequence of Focal adhesion kinase 1 (Homo sapiens) (Q05397 2-1052 limits assumed): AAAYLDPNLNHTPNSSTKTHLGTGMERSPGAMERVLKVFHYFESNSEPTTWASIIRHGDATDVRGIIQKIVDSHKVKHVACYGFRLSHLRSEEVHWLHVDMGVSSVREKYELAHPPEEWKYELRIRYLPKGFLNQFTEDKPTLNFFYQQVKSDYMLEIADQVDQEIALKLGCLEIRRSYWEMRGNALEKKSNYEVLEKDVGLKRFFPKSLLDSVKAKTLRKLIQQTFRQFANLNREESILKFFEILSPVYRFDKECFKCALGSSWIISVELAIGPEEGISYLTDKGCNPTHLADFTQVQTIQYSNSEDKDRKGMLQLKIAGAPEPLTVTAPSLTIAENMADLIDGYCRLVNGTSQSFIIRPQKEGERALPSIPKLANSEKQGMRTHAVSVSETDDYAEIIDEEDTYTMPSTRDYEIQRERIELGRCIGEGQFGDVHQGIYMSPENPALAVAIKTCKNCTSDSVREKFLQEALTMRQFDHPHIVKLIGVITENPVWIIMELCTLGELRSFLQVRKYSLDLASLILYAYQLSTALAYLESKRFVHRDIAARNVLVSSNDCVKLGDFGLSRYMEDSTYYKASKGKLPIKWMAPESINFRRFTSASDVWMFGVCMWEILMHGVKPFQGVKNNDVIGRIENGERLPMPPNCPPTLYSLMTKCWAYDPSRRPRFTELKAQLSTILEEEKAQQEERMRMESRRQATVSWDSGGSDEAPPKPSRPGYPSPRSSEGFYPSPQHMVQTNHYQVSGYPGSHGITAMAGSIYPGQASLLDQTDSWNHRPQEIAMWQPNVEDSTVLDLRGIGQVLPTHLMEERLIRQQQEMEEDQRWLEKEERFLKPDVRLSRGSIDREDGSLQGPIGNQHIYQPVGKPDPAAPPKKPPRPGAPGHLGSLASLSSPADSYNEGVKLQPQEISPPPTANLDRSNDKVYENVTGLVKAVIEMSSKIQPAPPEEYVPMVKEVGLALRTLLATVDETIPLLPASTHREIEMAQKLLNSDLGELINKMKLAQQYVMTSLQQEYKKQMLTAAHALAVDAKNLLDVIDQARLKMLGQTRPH

CN1CCN(c2ccc(C(=O)Nc3n[nH]c4c3CN(Cc3cc(F)cc(F)c3)C4(C)C)cc2)CC1
inhibition [1]: 51%
inhibition [2]: 53%
pIC50 [3]: 7.55
pIC50 [4]: 7.96
Activity (KM12 [5]): 0.03%
viability at 0.125 µM (KM12 [6]): 63.5%
viability at 1 µM (KM12 [7]): 23.7%
Activity (KM12 [8]): 40.3%
Activity (KM12 [9]): 3.63%
Activity (KM12 [10]): 74%
Activity (KM12 [11]): 73.9%
Activity (KM12 [12]): 8.75%
inhibition [13]: 82%
inhibition [14]: 22%
inhibition [15]: 11%
inhibition [16]: 3%
inhibition [17]: 1%
remaining at 0.5 h [18]: 95.7%
remaining at 2 h [19]: 101%
remaining at 1 h, 100 µM [20]: 22.4%
inhibition at 0.25 h, 10 µM (CYP2C9): 16%
inhibition at 0.25 h, 10 µM (CYP3A4): 6.4%
half-life [21]: 1.51 h
Cmax [22]: 603 ng/mL
AUC(0-inf) [23]: 2890 ng·h/mL
clearance [24]: 8.08 mL/min/kg
